The values below come from ChEMBL document CHEMBL1122629, “Potent and selective antagonists of the antidiuretic responses to arginine-vasopressin based on modifications of [1-(beta-mercapto-beta,beta-pentamethylenepropionic acid),2-D-isoleucine,4- valine]arginine-vasopressin at position 4” (J Med Chem, 1984).

The species named for assay [1] is Rattus norvegicus. The assay is described as follows: Antidiuretic activity in rats and pA2 value is negative logarithm of effective dose (ED). It is filed as functional, organism-based. The following applies: Urine, read-out: pA2 (converted). In outline:
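Antidiuretic assay in rats under ethanol anaesthesia against the USP posterior pituitary reference standard. Standard given 20 min after antagonist, or 10 min for analogues lacking agonism. Each peptide given at a high and a low dose. ED is the dose (nmol/kg) that cuts the response to 2x units of agonist to the response to 1x unit given before antagonist. […] Means ± SE, n assays.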

Assay [2] concerns Rattus norvegicus. Put plainly: Evaluated in vivo for logarithm effective dose (ED). It is filed as functional, organism-based.
The species entered for assay [3] is Rattus norvegicus. Put plainly: Anti-oxytocic activity on isolated rat uterus in presence of 0.5 mM of Mg2+. pA2 value is negative logarithm of effective dose (ED). In kind it is functional. The following applies: read-out: pA2 (converted). Summed up:
(§1)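 Isolated rat uterus, with USP posterior pituitary reference standard as agonist. Antagonism expressed as pA2.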

Assay [4] is filed under the species Rattus norvegicus. Put plainly: Anti-oxytocic activity in rat uterus pA2 value is negative logarithm of effective dose (ED). It is filed as functional, organism-based. The settings on record: read-out: pA2 (converted).
The species entered for assay [5] is Rattus norvegicus. The assay is described as follows: Anti-oxytocic activity on isolated rat uterus in absence of Mg2+. pA2 value is negative logarithm of effective dose (ED). The settings on record: read-out: pA2 (converted). In kind it is functional. Summed up: as §1
Assay [6] relates to Rattus norvegicus. The assay is described as follows: Compound was evaluated in vivo for anti-vasopressor activity in rats and pA2 value is negative logarithm of effective dose (ED). In kind it is functional, organism-based. The settings on record: read-out: pA2 (converted). Summed up:
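Intravenous vasopressor assay in phenoxybenzamine-treated rats under urethane anaesthesia, agonist USP posterior pituitary reference standard. ED is the dose (nmol/kg) that reduces the response to 2x units of agonist to that of 1x unit given before antagonist. […] Means ± SE, number of assays given.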

The species named for assay [7] is Rattus norvegicus. The assay is described as follows: In vitro anti-oxytocic activity on isolated rat uteri in absence of Mg2+. pA2 value is negative logarithm of effective dose (ED). It is filed as functional. The settings on record: read-out: pA2 (converted). Summed up:
as §1

Assay [8] relates to Rattus norvegicus. Put plainly: Compound was evaluated in vivo for anti-oxytocic activity in rat uterus. pA2 value is negative logarithm of effective dose (ED). The following applies: read-out: pA2 (converted). It is filed as functional, organism-based. Summed up: (§2)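 Rat uterus in situ, with synthetic oxytocin as agonist. ED is the dose (nmol/kg) that lowers the response to 2x units of agonist to that of 1x unit given before antagonist.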

Assay [9] has as its system Rattus norvegicus. Put plainly: Compound was evaluated in vivo for anti-oxytocic activity in rat uteri. pA2 value is negative logarithm of effective dose (ED). The following applies: read-out: pA2 (converted). It is filed as functional, organism-based. In outline: as §2

In the case of `NC(=O)CNC(=O)[C@H](CCCN=C(N)N)NC(=O)[C@@H]1CCCN1C(=O)[C@@H]1CSSC2(CCCCC2)CC(=O)N[C@H](Cc2ccccc2)C(=O)N[C@@H](Cc2ccccc2)C(=O)N[C@@H](CO)C(=O)N[C@@H](CC(N)=O)C(=O)N1`, the Kb in the assay listed under Rattus norvegicus [1] was 0.0468 µM; in the assay listed under Rattus norvegicus [3], 0.0148 µM; in the assay listed under Rattus norvegicus [4], 0.2 µM; in the assay filed under Rattus norvegicus [5], 0.0229 µM. The in vivo pA2 effective dose (as concentration) with Rattus norvegicus [2] is 0.0234 µM.
In the case of `CC[C@@H](C)[C@H]1NC(=O)CC2(CCCCC2)SSC[C@@H](C(=O)N2CCC[C@H]2C(=O)N[C@@H](CCCN=C(N)N)C(=O)NCC(N)=O)NC(=O)[C@H](CC(N)=O)NC(=O)[C@H](C)NC(=O)[C@H](Cc2ccccc2)NC1=O`, the Kb in the assay listed under Rattus norvegicus [1] is 0.0174 µM; with Rattus norvegicus [6] it was 0.933 µM; in the assay listed under Rattus norvegicus [3], 0.0339 µM; in the assay filed under Rattus norvegicus [4], 0.724 µM; in the assay listed under Rattus norvegicus [5] it was 0.0316 µM.
For the compound `CCC[C@@H]1NC(=O)[C@H](Cc2ccccc2)NC(=O)[C@@H]([C@H](C)CC)NC(=O)CC2(CCCCC2)SSC[C@@H](C(=O)N2CCC[C@H]2C(=O)N[C@@H](CCCN=C(N)N)C(=O)NCC(N)=O)NC(=O)[C@H](CC(N)=O)NC1=O`, the Kb in the assay filed under Rattus norvegicus [1] is 0.0977 µM; in the assay listed under Rattus norvegicus [3], 0.0158 µM; in the assay filed under Rattus norvegicus [4], 0.295 µM; in the assay listed under Rattus norvegicus [5], 0.0148 µM. This compound also gave an in vivo pA2 effective dose (as concentration) with Rattus norvegicus [2] of 0.11 µM.
For the compound `CC[C@@H]1NC(=O)[C@H](Cc2ccccc2)NC(=O)[C@@H]([C@H](C)CC)NC(=O)CC2(CCCCC2)SSC[C@@H](C(=O)N2CCC[C@H]2C(=O)N[C@@H](CCCN=C(N)N)C(=O)NCC(N)=O)NC(=O)[C@H](CC(N)=O)NC1=O`, the Kb in the assay filed under Rattus norvegicus [1] is 0.00603 µM; with Rattus norvegicus [6], 0.186 µM; in the assay listed under Rattus norvegicus [3], 0.0933 µM; in the assay listed under Rattus norvegicus [7], 0.0324 µM; in the assay filed under Rattus norvegicus [4], 0.224 µM.
On to `CC[C@@H](C)[C@H]1NC(=O)CC2(CCCCC2)SSC[C@@H](C(=O)N2CCC[C@H]2C(=O)N[C@@H](CCCN=C(N)N)C(=O)NCC(N)=O)NC(=O)[C@H](CC(N)=O)NC(=O)[C@H]([C@@H](C)O)NC(=O)[C@H](Cc2ccccc2)NC1=O`, for which the Kb in the assay filed under Rattus norvegicus [1] was 0.0123 µM; in the assay listed under Rattus norvegicus [3], 0.0204 µM; in the assay on Rattus norvegicus [8] it was 0.135 µM; in the assay listed under Rattus norvegicus [5], 0.00794 µM. In addition, the in vivo pA2 effective dose (as concentration) in the assay with Rattus norvegicus [2] is 0.148 µM.
With `CC[C@@H](C)[C@H]1NC(=O)CC2(CCCCC2)SSC[C@@H](C(=O)N2CCC[C@H]2C(=O)N[C@@H](CCCN=C(N)N)C(=O)NCC(N)=O)NC(=O)[C@H](CC(N)=O)NC(=O)[C@H]([C@@H](C)CC)NC(=O)[C@H](Cc2ccccc2)NC1=O`, the Kb with Rattus norvegicus [9] was 0.126 µM; in the assay listed under Rattus norvegicus [1], 0.00912 µM; in the assay with Rattus norvegicus [6] it was 0.38 µM; in the assay filed under Rattus norvegicus [3] it was 0.0151 µM; in the assay filed under Rattus norvegicus [5], 0.0339 µM.
